ChEMBL document CHEMBL4190252, “Synthesis, antitumor activity and CDK1 inhibiton of new thiazole nortopsentin analogues” (Eur J Med Chem, 2017)
The source made the active and inactive calls. The rule behind the calls is not given here.

Assays:
[1] = test system: PC-3; assay: Growth inhibition of human PC3 cells incubated for 48 hrs by sulforhodamine B assay; type: functional; conditions: PC-3, 48 h
Outline: (§1)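 NCI full panel screen: five 10-fold dilutions (10^-4–10^-8 M). GI50 is the molar concentration giving 50% inhibition of net cell growth.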

[2] = test system: NCI-H522; assay: Growth inhibition of human NCI-H522 cells incubated for 48 hrs by sulforhodamine B assay; type: functional; conditions: NCI-H522, 48 h; outline: as §1
[3] = test system: OVCAR-5; assay: Growth inhibition of human OVCAR5 cells incubated for 48 hrs by sulforhodamine B assay; type: functional; conditions: OVCAR-5, 48 h; outline: as §1
[4] = test system: SW-620; assay: Growth inhibition of human SW620 cells incubated for 48 hrs by sulforhodamine B assay; type: functional; conditions: SW-620, 48 h
Outline: (§2)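 NCI full-panel human tumour cell screen. Cells were exposed to five 10-fold dilutions from 10^-4 to 10^-8 M. GI50 is the molar concentration giving 50% inhibition of net cell growth, and a mean graph midpoint was calculated across the panel.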

[5] = test system: SN12C; assay: Growth inhibition of human SN12C cells incubated for 48 hrs by sulforhodamine B assay; type: functional; outline: as §2
[6] = test system: SK-MEL-2; assay: Growth inhibition of human SK-MEL-2 cells incubated for 48 hrs by sulforhodamine B assay; type: functional; conditions: SK-MEL-2, 48 h; outline: as §2
[7] = test system: SK-MEL-5; assay: Growth inhibition of human SK-MEL-5 cells incubated for 48 hrs by sulforhodamine B assay; type: functional; conditions: SK-MEL-5, 48 h; outline: as §2
[8] = test system: T47D; assay: Growth inhibition of human T47D cells incubated for 48 hrs by sulforhodamine B assay; type: functional; outline: as §2
[9] = test system: IGROV-1; assay: Growth inhibition of human IGROV1 cells incubated for 48 hrs by sulforhodamine B assay; type: functional; conditions: IGROV-1, 48 h; outline: as §1
[10] = test system: SK-OV-3; assay: Growth inhibition of human SKOV3 cells incubated for 48 hrs by sulforhodamine B assay; type: functional; conditions: SK-OV-3, 48 h; outline: as §2
[11] = test system: COLO 205; assay: Growth inhibition of human COLO205 cells incubated for 48 hrs by sulforhodamine B assay; type: functional; conditions: COLO 205, 48 h; outline: as §1
[12] = test system: HCT-116; assay: Growth inhibition of human HCT116 cells incubated for 48 hrs by sulforhodamine B assay; type: functional; conditions: HCT-116, 48 h; outline: as §1
[13] = test system: HT-29; assay: Growth inhibition of human HT-29 cells incubated for 48 hrs by sulforhodamine B assay; type: functional; conditions: HT-29, 48 h; outline: as §1
[14] = test system: LOX IMVI; assay: Growth inhibition of human LOXIMVI cells incubated for 48 hrs by sulforhodamine B assay; type: functional; outline: as §1
[15] = test system: UACC-62; assay: Growth inhibition of human UACC62 cells incubated for 48 hrs by sulforhodamine B assay; type: functional; conditions: UACC-62, 48 h; outline: as §2
[16] = test system: K562; assay: Growth inhibition of human K562 cells incubated for 48 hrs by sulforhodamine B assay; type: functional; conditions: K562, 48 h; outline: as §1
[17] = test system: Malme-3M; assay: Growth inhibition of human MALME-3M cells incubated for 48 hrs by sulforhodamine B assay; type: functional; outline: as §1
[18] = test system: OVCAR-3; assay: Growth inhibition of human OVCAR3 cells incubated for 48 hrs by sulforhodamine B assay; type: functional; conditions: OVCAR-3, 48 h; outline: as §1
[19] = test system: Panel NCI-60 (60 carcinoma cell lines); assay: Growth inhibition of human NCI60 cells at 10^-5 M incubated for 48 hrs by sulforhodamine B assay; type: functional, cell-based
[20] = test system: MDA-MB-468; assay: Growth inhibition of human MDA-MB-468 cells incubated for 48 hrs by sulforhodamine B assay; type: functional; conditions: MDA-MB-468, 48 h; outline: as §1
[21] = test system: NCI/ADR-RES; assay: Growth inhibition of human NCI/ADR-RES cells incubated for 48 hrs by sulforhodamine B assay; type: functional; outline: as §1
[22] = test system: OVCAR-8; assay: Growth inhibition of human OVCAR8 cells incubated for 48 hrs by sulforhodamine B assay; type: functional; conditions: OVCAR-8, 48 h; outline: as §1
[23] = test system: HCT-15; assay: Growth inhibition of human HCT15 cells incubated for 48 hrs by sulforhodamine B assay; type: functional; conditions: HCT-15, 48 h; outline: as §1
[24] = test system: A549; assay: Growth inhibition of human A549/ATCC cells incubated for 48 hrs by sulforhodamine B assay; type: functional; conditions: A549, 48 h; outline: as §1
[25] = test system: HOP-62; assay: Growth inhibition of human HOP62 cells incubated for 48 hrs by sulforhodamine B assay; type: functional; conditions: HOP-62, 48 h; outline: as §1
[26] = test system: Caco-2; assay: Cytotoxicity against human Caco2 cells assessed as reduction in cell survival at 25 to 100 uM after 72 hrs by MTT assay; type: cell-based; conditions: caco-2, 72 h
Outline: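 Caco-2 cells, differentiated 15 days post-confluence, seeded at 2 x 10^4 cells/well and treated 72 h with 5–100 µM compound. MTT added (5 mg/mL in FBS-free medium), 2 h at 37 °C, formazan dissolved in DMSO, absorbance at 570 nm. Viability relative to vehicle control (100%); LC50 taken from the viability-concentration plot. At least three experiments in triplicate.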

[27] = test system: NCI-H23; assay: Growth inhibition of human NCI-H23 cells incubated for 48 hrs by sulforhodamine B assay; type: functional; conditions: NCI-H23, 48 h; outline: as §1
[28] = test system: Hs-578T; assay: Growth inhibition of human Hs 578T cells incubated for 48 hrs by sulforhodamine B assay; type: functional; outline: as §1
[29] = test system: A498; assay: Growth inhibition of human A498 cells incubated for 48 hrs by sulforhodamine B assay; type: functional; conditions: A498, 48 h; outline: as §1
[30] = test system: NCI-H322M; assay: Growth inhibition of human NCI-H322M cells incubated for 48 hrs by sulforhodamine B assay; type: functional; outline: as §1
[31] = test system: RXF 393; assay: Growth inhibition of human RXF393 cells incubated for 48 hrs by sulforhodamine B assay; type: functional; conditions: RXF 393, 48 h; outline: as §1
[32] = test system: BT-549; assay: Growth inhibition of human BT549 cells incubated for 48 hrs by sulforhodamine B assay; type: functional; conditions: BT-549, 48 h; outline: as §1
[33] = test system: MCF7; assay: Cell cycle arrest in human MCF7 cells assessed as reduction in accumulation at G0/G1 phase at GI50 concentration after 48 hrs by propidium iodide-staining based flow cytometry; type: functional
Outline: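 Cells were trypsinized, washed in cold PBS, and 1 x 10^6 cells stained with 20 µg/ml PI plus 200 µg/ml RNase for 30 min at room temperature in the dark. At least 1x 10^4 cells were analysed by flow cytometry. Mean±SD of three experiments in triplicate.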

[34] = test system: SF-295; assay: Growth inhibition of human SF295 cells incubated for 48 hrs by sulforhodamine B assay; type: functional; conditions: SF-295, 48 h; outline: as §1
[35] = test system: SNB-19; assay: Growth inhibition of human SNB19 cells incubated for 48 hrs by sulforhodamine B assay; type: functional; conditions: SNB-19, 48 h; outline: as §2
[36] = test system: SR; assay: Growth inhibition of human SR cells incubated for 48 hrs by sulforhodamine B assay; type: functional; outline: as §2
[37] = test system: SK-MEL-28; assay: Growth inhibition of human SK-MEL-28 cells incubated for 48 hrs by sulforhodamine B assay; type: functional; conditions: SK-MEL-28, 48 h; outline: as §2

SMILES	GI50 [1]	GI50 [2]	GI50 [3]	GI50 [4]	GI50 [5]	GI50 [6]	GI50 [7]	GI50 [8]	GI50 [9]	GI50 [11]	GI50 [12]	GI50 [13]	GI50 [14]	GI50 [15]	GI50 [16]	GI50 [17]	GI50 [18]	growth inhibition (GI) [19]	GI50 [20]	GI50 [21]	other results
COCCn1cc(-c2csc(-c3c[nH]c4ccccc34)n2)c2cccnc21	6.81 µM	2.07 µM	28.2 µM	3.52 µM	> 100 µM	7.38 µM	3.22 µM	0.42 µM	2.53 µM	2.66 µM	3.63 µM	3.19 µM	3.96 µM	4.58 µM	2.8 µM	3.58 µM	2.94 µM	Active	0.97 µM	1.76 µM	GI50 [10]: 14.8 µM; GI50 [22]: 8 µM; GI50 [23]: 2.34 µM; GI50 [24]: 7.1 µM; GI50 [25]: 2.82 µM; Activity [26]: Toxic; GI50 [27]: 4.58 µM; GI50 [28]: 9.14 µM; GI50 [29]: 3.03 µM; GI50 [30]: > 100 µM; GI50 [31]: 5.76 µM; GI50 [32]: 4.45 µM; Activity [33]: Active; GI50 [34]: 3.35 µM; GI50 [35]: 16.2 µM; GI50 [36]: 3.02 µM; GI50 [37]: 8.19 µM
COCCn1cc(-c2csc(-c3c[nH]c4ccc(F)cc34)n2)c2cccnc21	5.06 µM	2.19 µM	10.1 µM	3.63 µM	> 100 µM	3.89 µM	2.69 µM	0.65 µM	3.49 µM	2.69 µM	3.77 µM	2.9 µM	3.44 µM	6.78 µM	2.12 µM	4.54 µM	3.34 µM	Active	2.44 µM	2.17 µM	GI50 [22]: 4.1 µM; GI50 [23]: 2.35 µM; GI50 [24]: 4.51 µM; GI50 [25]: 2.02 µM; Activity [26]: Toxic; GI50 [27]: 3.88 µM; GI50 [28]: 8.82 µM; GI50 [29]: 3.26 µM; GI50 [30]: > 100 µM; GI50 [31]: 5.91 µM; GI50 [32]: 4.26 µM; Activity [33]: Active; GI50 [34]: 3.2 µM; GI50 [35]: 98 µM; GI50 [36]: 3.24 µM; GI50 [37]: 7.72 µM
COCCn1cc(-c2nc(-c3c[nH]c4ncccc34)cs2)c2cc(OC)ccc21	4.22 µM	5.18 µM	0.61 µM	4.5 µM	5.51 µM	3.56 µM	5.53 µM	0.04 µM	0.55 µM	5.03 µM	4.55 µM	4.31 µM	3.69 µM	5.98 µM	4.79 µM	12.6 µM	4.66 µM	Active	0.03 µM	3.07 µM	GI50 [10]: 3.49 µM; GI50 [22]: 4.11 µM; GI50 [23]: 2.15 µM; GI50 [24]: 4.41 µM; GI50 [25]: 2.12 µM; Activity [26]: Non-Toxic; GI50 [27]: 1.63 µM; GI50 [28]: 2.07 µM; GI50 [29]: 1.87 µM; GI50 [30]: 1.95 µM; GI50 [31]: 1.18 µM; GI50 [32]: 2.38 µM; Activity [33]: Active; GI50 [34]: 2.7 µM; GI50 [35]: 9.71 µM; GI50 [36]: 1.28 µM; GI50 [37]: 7.39 µM
COCCn1cc(-c2csc(-c3c[nH]c4ccc(Br)cc34)n2)c2cccnc21	3.68 µM	2.17 µM	4.83 µM	3.3 µM	7.72 µM	6.82 µM	3.24 µM	1.97 µM	4.06 µM	3.22 µM	3.84 µM	3.36 µM	2.67 µM	4.2 µM	3.6 µM	3.66 µM	3.9 µM	Active	2.34 µM	2.86 µM	GI50 [10]: 13.9 µM; GI50 [22]: 5.35 µM; GI50 [23]: 3.14 µM; GI50 [24]: 6.89 µM; GI50 [25]: 7.98 µM; Activity [26]: Toxic; GI50 [27]: 3.21 µM; GI50 [28]: 4.44 µM; GI50 [29]: 3.02 µM; GI50 [30]: 11.8 µM; GI50 [31]: 3.3 µM; GI50 [32]: 4.8 µM; GI50 [34]: 2.83 µM; GI50 [35]: 12.2 µM; GI50 [36]: 3.25 µM; GI50 [37]: 4.79 µM
